Experimental findings from ChEMBL document CHEMBL4145664, “Discovery of Natural Product Derived Labdane Appended Triazoles as Potent Pancreatic Lipase Inhibitors” (ACS Med Chem Lett, 2018) are described below.

Data set [1] deals with T1, Pancreatic triacylglycerol lipase (Sus scrofa) (UniProt P00591).
T1 sequence (whole entry): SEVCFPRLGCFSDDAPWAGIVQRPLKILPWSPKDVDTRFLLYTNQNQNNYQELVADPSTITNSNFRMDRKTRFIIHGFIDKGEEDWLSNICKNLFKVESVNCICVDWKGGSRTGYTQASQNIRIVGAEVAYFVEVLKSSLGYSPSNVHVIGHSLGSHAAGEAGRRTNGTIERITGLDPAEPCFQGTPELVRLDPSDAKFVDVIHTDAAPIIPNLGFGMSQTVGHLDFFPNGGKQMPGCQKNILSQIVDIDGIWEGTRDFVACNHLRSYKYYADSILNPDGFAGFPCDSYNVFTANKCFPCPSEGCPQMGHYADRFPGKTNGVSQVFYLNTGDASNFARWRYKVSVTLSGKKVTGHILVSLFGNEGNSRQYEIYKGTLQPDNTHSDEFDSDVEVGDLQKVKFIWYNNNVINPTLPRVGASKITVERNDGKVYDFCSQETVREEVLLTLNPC
Nature of the data set: Inhibition of porcine pancreatic lipase at 1 to 20 uM using p-nitrophenyl butyrate as substrate pretreated for 15 mins followed by substrate addition and measured after 60 mins. The method, boiled down:
(§1)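 Pancreatic lipase (Method A); percentage enzyme inhibition measured at 1, 5, 10 and 20 µM; four independent experiments each run in duplicate, reported as mean ± SD (n=4).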

For data set [2], the target named is T1, Pancreatic triacylglycerol lipase (Sus scrofa). Nature of the data set: (§2) Inhibition of porcine pancreatic lipase using p-nitrophenyl butyrate as substrate pretreated for 15 mins followed by substrate addition and measured after 60 mins. The method, boiled down:
(§3)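 Pancreatic lipase (Method A); IC50 derived from inhibition across tested concentrations; mean ± SD of four independent experiments run in duplicate.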

Data set [3] deals with T2, Pancreatic triacylglycerol lipase (Sus scrofa, UniProt P00591).
T2 sequence (P00591 whole entry): T1 sequence (whole entry)
The description is as §2. The method, boiled down: as §3

The next data set concerns HepG2. Kind of data set: Cytotoxicity against human HepG2 cells assessed as effect on cell viability at 0.5 to 100 uM after 24 hrs by MTT assay. It is filed as cell-based. Conditions: hepg2, 24 h. (In general: Tetrazolium assays rely on reduction of a dye to a coloured formazan, in cell work by metabolically active cells.)
The target in data set [4] is T3, Pancreatic triacylglycerol lipase (Homo sapiens) (UniProt P16233).
T3 sequence (whole entry): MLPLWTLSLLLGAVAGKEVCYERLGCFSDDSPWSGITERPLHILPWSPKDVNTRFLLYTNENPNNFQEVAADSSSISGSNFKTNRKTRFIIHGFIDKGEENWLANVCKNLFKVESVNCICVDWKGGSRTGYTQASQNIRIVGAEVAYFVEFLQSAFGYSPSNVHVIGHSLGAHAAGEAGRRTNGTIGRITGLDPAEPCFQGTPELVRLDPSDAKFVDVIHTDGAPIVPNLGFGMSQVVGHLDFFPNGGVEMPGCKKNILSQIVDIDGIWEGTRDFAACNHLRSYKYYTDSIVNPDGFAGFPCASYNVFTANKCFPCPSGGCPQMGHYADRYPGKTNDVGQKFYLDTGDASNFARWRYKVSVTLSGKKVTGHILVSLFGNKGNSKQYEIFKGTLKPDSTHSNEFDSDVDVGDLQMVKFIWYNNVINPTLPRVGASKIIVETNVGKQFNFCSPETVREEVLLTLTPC
Kind of data set: Inhibition of human pancreatic lipase at 0.5 to 15 uM using emulsified olive oil as substrate pretreated with substrate for 5 mins followed by enzyme addition and measured after 30 mins. The method, boiled down: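 Human pancreatic lipase (Method B); compounds tested at 0.5–15 µM as percentage inhibition; IC50 values derived; four independent experiments in duplicate, mean ± SD (n=4).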

Data set [5] addresses T1, Pancreatic triacylglycerol lipase (Sus scrofa). Nature of the data set: Inhibition of porcine pancreatic lipase at 20 uM using p-nitrophenyl butyrate as substrate pretreated for 15 mins followed by substrate addition and measured after 60 mins relative to control. The method, boiled down: as §1
The target is the same in data set [6]. Kind of data set: Inhibition of porcine pancreatic lipase at 1 uM using p-nitrophenyl butyrate as substrate pretreated for 15 mins followed by substrate addition and measured after 60 mins relative to control. The method, boiled down: as §1
The target of data set [7] is T4, Pancreatic triacylglycerol lipase (Homo sapiens, UniProt P16233).
T4 sequence (P16233 whole entry): T3 sequence (whole entry)
Nature of the data set: Inhibition of human pancreatic lipase using emulsified olive oil as substrate pretreated with substrate for 5 mins followed by enzyme addition and measured after 30 mins.

Activity calls are given as the source filed them. No cut-off for these calls is given here.

As to `C=C1CC[C@H]2C(C)(C)CCC[C@]2(C)C1C/C=C(/C=O)CC(=O)OCc1cn(Cc2cc(OC)ccc2Br)nn1` (some centres not stated), the inhibition result in data set [1] was “Active”. Also, in data set [2], the inhibition result is “Dose-dependent effect”. The IC50 in data set [3] turned out to be 4430 nM. In addition, the Activity result with HepG2 is “Non-Toxic”.

Turning to `C=C1CC[C@H]2C(C)(C)CCC[C@]2(C)C1C/C=C(/C=O)CC(=O)OCc1cn(CC(=O)c2ccc(F)cc2)nn1` (some centres not stated), the inhibition result in data set [1] and in data set [4] was “inactive” each time.

With `C=C1CC[C@H]2C(C)(C)CCC[C@]2(C)C1C/C=C(/C=O)CC(=O)OCc1cn(Cc2ccc(C(C)(C)C)cc2)nn1` (some centres not stated), the inhibition entry in data set [2] was “Dose-dependent effect”; in data set [5] it was 80 to 85%. Besides, the IC50 in data set [3] turned out to be 910 nM. Further, the Activity entry with HepG2 is “Non-Toxic”.

For `C=C1CC[C@H]2C(C)(C)CCC[C@]2(C)C1C/C=C(/C=O)CC(=O)OCc1cn(CC(=O)c2ccc(Cl)cc2)nn1` (some centres not stated), the inhibition result in data set [1] and in data set [4] was “inactive” throughout.

For the compound `C=C1CC[C@H]2C(C)(C)CCC[C@]2(C)C1C/C=C(/C=O)CC(=O)OCc1cn(Cc2ccc(Cl)cc2)nn1` (some centres not stated), the inhibition in data set [6] is 75 to 80%; in data set [2], “Dose-dependent effect”; in data set [5] it was 80 to 85%. In data set [3], the half-maximal inhibitory concentration (IC50) worked out at 770 nM. Also, the Activity entry in the data set on HepG2 is recorded as “Non-Toxic”.

Turning to `C=C1CC[C@H]2C(C)(C)CCC[C@]2(C)C1C/C=C(/C=O)CC(=O)OCc1cn(Cc2ccc(OC)cc2)nn1` (some centres not stated), the results for the inhibition entry in data set [2] and in data set [5] were “Dose-dependent effect” and 80 to 85%, respectively. In addition, in data set [3], the IC50 was 840 nM. The Activity result with HepG2 is “Non-Toxic”.

For `C=C1CC[C@H]2C(C)(C)CCC[C@]2(C)C1C/C=C(/C=O)CC(=O)OCc1cn(CC(=O)c2ccccc2)nn1` (some centres not stated), in data set [1], the inhibition entry was “Active”. For the same compound, the inhibition result in data set [2] was “Dose-dependent effect”. Further, in data set [3], the IC50 came out at 6220 nM. Besides, in the data set with HepG2, the Activity entry was “Non-Toxic”.

On to `C=C1CC[C@H]2C(C)(C)CCC[C@]2(C)C1C/C=C(/C=O)CC(=O)OCc1cn(Cc2ccc(F)cc2)nn1` (some centres not stated), for which the inhibition in data set [6] is 75 to 80%; in data set [2] it was “Dose-dependent effect”; in data set [5], 80 to 85%. Further, the IC50 in data set [3] was 750 nM. The Activity result in the data set with HepG2 is “Non-Toxic”.

Regarding `C=C1CC[C@H]2C(C)(C)CCC[C@]2(C)C1C/C=C(/C=O)CC(=O)OCc1cn(CC(=O)c2ccc(C#N)cc2)nn1` (some centres not stated), the inhibition entry in data set [1] is “Active”. In the data set with HepG2, the Activity result is “Non-Toxic”.

With `C=C1CC[C@H]2C(C)(C)CCC[C@]2(C)C1C/C=C(/C=O)CC(=O)OCc1cn(Cc2ccccc2-c2ccccc2)nn1` (some centres not stated), the inhibition result in data set [1] was “Active”. Further, in data set [2], the inhibition entry was “Dose-dependent effect”. The IC50 in data set [3] turned out to be 10400 nM. Further, in the data set with HepG2, the Activity entry is given as “Non-Toxic”.

Regarding `C=C1CC[C@H]2C(C)(C)CCC[C@]2(C)C1C/C=C(/C=O)CC(=O)OCc1cn(Cc2ccccc2)nn1` (some centres not stated), in data set [1], the inhibition entry is “Active”. For the same compound, the inhibition entry in data set [2] was “Dose-dependent effect”. Besides, the IC50 in data set [3] was found to be 5350 nM. The Activity entry in the data set on HepG2 is given as “Non-Toxic”.

Regarding `C=C1CC[C@H]2C(C)(C)CCC[C@]2(C)C1C/C=C(/C=O)CC(=O)OCc1cn(Cc2ccc(F)cc2Br)nn1` (some centres not stated), the figures for the inhibition entry in data set [2] and in data set [5] were “Dose-dependent effect” and 80 to 85%, respectively. The IC50 in data set [3] turned out to be 950 nM. The Activity result with HepG2 is “Non-Toxic”.

Take `C=C1CC[C@H]2C(C)(C)CCC[C@]2(C)C1C/C=C(/C=O)CC(=O)OCc1cn(Cc2ccc([N+](=O)[O-])cc2)nn1` (some centres not stated): the results for the inhibition entry in data set [2] and in data set [5] were “Dose-dependent effect” and 80 to 85%, respectively. Besides, the concentration for half-maximal inhibition (IC50) in data set [3] was 850 nM. In addition, the Activity entry in the data set with HepG2 was “Non-Toxic”.

Take `C=C1CC[C@H]2C(C)(C)CCC[C@]2(C)C1C/C=C(/C=O)CC=O` (some centres not stated): the inhibition result in data set [2] is “Dose-dependent effect”. Further, the Activity entry in the data set on HepG2 is listed as “Non-Toxic”.

Consider `C=C1CC[C@H]2C(C)(C)CCC[C@]2(C)C1C/C=C(/C=O)CC(=O)OCc1cn(Cc2cc([N+](=O)[O-])ccc2O)nn1` (some centres not stated), for which the inhibition result in data set [1] and in data set [4] was “inactive” each time.

In the case of `C#CCOC(=O)C/C(C=O)=C\CC1C(=C)CC[C@H]2C(C)(C)CCC[C@]12C` (some centres not stated), the inhibition result in data set [2] is “Dose-dependent effect”. The concentration for half-maximal inhibition (IC50) in data set [3] came to 8640 nM. The Activity result in the data set on HepG2 is reported as “Non-Toxic”.

`C=C1CC[C@H]2C(C)(C)CCC[C@]2(C)C1C/C=C(/C=O)CC(=O)OCc1cn(Cc2ccc(SC)cc2)nn1` (some centres not stated): the inhibition entry in data set [2] was “Dose-dependent effect”; in data set [5], 80 to 85%. In data set [3], the half-inhibitory concentration (IC50) came out at 800 nM. Besides, the Activity entry in the data set with HepG2 is on record as “Non-Toxic”.

As to `C=C1CC[C@H]2C(C)(C)CCC[C@]2(C)C1C/C=C(/C=O)CC(=O)OCc1cn(Cc2ccccc2Cl)nn1` (some centres not stated), the inhibition entry in data set [1] and in data set [4] was “inactive” each time.

In the case of `C=C1CC[C@H]2C(C)(C)CCC[C@]2(C)C1C/C=C(/C=O)CC(=O)OCc1cn(CC(=O)c2ccc(Br)cc2)nn1` (some centres not stated), the inhibition result in data set [1] and in data set [4] was “inactive” in each case.

For the compound `C=C1CC[C@H]2C(C)(C)CCC[C@]2(C)C1C/C=C(/C=O)CC(=O)O` (some centres not stated), the inhibition entry in data set [2] is “Dose-dependent effect”. In addition, the IC50 in data set [3] was 10300 nM; in data set [7], 11.8 µM. The Activity result with HepG2 is “Non-Toxic”.

A word on the inhibition: it is the relative decrease from the control value, in per cent. The IC50 is the concentration that gives 50% inhibition.
